By Ki is commonly meant a measure of affinity in units of concentration, obtained from inhibition or displacement.

We go through 20 compounds from ChEMBL document CHEMBL1156933, “Studies of benzothiophene template as potent factor IXa (FIXa) inhibitors in thrombosis” (J Med Chem, 2010).

One assay addresses Coagulation factor X (Homo sapiens, UniProt P00742). The assay is described as follows: Inhibition of factor 10 by amidolytic assay. The procedure, abridged: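 Done by a previously published literature method. IC50 values are the mean of at least three experiments, with variation among results under 10%.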
The target in the next assay is Coagulation factor IX (Homo sapiens, UniProt P00740). Put plainly: Inhibition of human recombinant factor 9a by amidolytic assay.
Coagulation factor IX, sequence (P00740 47-191 limits assumed): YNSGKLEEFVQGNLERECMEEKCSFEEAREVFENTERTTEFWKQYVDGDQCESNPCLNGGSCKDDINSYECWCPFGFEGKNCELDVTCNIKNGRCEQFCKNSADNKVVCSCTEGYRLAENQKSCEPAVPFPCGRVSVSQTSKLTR
Coagulation factor IX, sequence (P00740 227-461 limits assumed): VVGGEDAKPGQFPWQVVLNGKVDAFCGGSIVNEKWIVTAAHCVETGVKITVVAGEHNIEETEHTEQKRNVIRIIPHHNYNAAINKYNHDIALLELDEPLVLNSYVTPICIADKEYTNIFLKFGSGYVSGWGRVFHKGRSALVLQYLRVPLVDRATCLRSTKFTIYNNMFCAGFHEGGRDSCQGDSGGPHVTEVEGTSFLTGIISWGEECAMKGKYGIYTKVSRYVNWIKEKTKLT

Coagulation factor X, sequence (P00742 41-179 limits assumed): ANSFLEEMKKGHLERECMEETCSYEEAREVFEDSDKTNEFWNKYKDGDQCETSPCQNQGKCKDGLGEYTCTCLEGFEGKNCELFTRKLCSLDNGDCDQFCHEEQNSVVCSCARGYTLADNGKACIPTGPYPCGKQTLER
Coagulation factor X, sequence (P00742 235-488 limits assumed): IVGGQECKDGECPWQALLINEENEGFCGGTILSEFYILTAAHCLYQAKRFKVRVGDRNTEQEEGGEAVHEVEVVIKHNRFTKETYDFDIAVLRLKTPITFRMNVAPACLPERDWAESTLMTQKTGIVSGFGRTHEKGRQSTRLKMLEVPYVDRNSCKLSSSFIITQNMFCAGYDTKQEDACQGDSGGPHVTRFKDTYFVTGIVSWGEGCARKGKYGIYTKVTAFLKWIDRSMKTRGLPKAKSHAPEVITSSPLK

In the case of `N=C(N)c1cc2c(OCc3ccccc3)cccc2s1`, the figures for the Ki at Coagulation factor X and at Coagulation factor IX were 6 µM and 1.5 µM, respectively.
As to `COC(=O)CC(Oc1ccc2cc(C(=N)N)sc2c1)c1ccc(Cl)cc1` (stereo unspecified), the inhibitory constant (Ki) worked out at 0.033 µM at Coagulation factor X and 0.028 µM on Coagulation factor IX.
For `COc1ccc(-c2ccc3sc(C(=N)N)cc3c2)cc1OC`, the Ki came to 11.9 µM on Coagulation factor X and 5.9 µM on Coagulation factor IX.
For the compound `COc1ccc(-c2ccc3cc(C(=N)N)sc3c2)cc1OC`, the Ki at Coagulation factor IX is 24.2 µM.
Consider `N=C(N)c1cc2ccc(OCc3cccs3)cc2s1`, for which the results for the inhibition constant (Ki) on Coagulation factor X and at Coagulation factor IX were 1.15 µM and 0.35 µM, respectively.
As to `N=C(N)c1cc2c(I)cccc2s1`, the Ki on Coagulation factor X stood at 22 µM; at Coagulation factor IX, 0.95 µM.
Turning to `CCOC(=O)COc1cccc2sc(C(=N)N)cc12`, at Coagulation factor IX, the inhibition constant (Ki) is 11.9 µM.
In the case of `COC(=O)c1ccc(COc2ccc3cc(C(=N)N)sc3c2)cc1`, the Ki at Coagulation factor IX was found to be 11.3 µM.
Regarding `N=C(N)c1cc2ccc(OCCc3ccccc3)cc2s1`, on Coagulation factor IX, the inhibition constant Ki was found to be 21.6 µM.
As for `Cc1ccc(COc2ccc3cc(C(=N)N)sc3c2)cc1`, the Ki on Coagulation factor X is 7.9 µM; on Coagulation factor IX, 0.9 µM.
`COc1ccccc1COc1ccc2cc(C(=N)N)sc2c1`: the Ki on Coagulation factor IX stood at 26.9 µM.
Still for that read-out and setting: in the case of `N=C(N)c1cc2c(-c3ccccc3)cccc2s1` it was 1.6 µM; in that of `N=C(N)c1cc2ccc(OCc3ccccc3Cl)cc2s1`, 7.2 µM.
Regarding `N=C(N)c1cc2ccc(OCc3cccnc3)cc2s1`, the Ki is 3.35 µM at Coagulation factor X and 1.05 µM on Coagulation factor IX.
Regarding `CC(Oc1ccc2cc(C(=N)N)sc2c1)c1ccc(F)cc1` (stereo unspecified), on Coagulation factor IX, the Ki is 11.3 µM.
In the case of `N=C(N)c1cc2c(OCc3nc4ccccc4s3)cccc2s1`, the inhibitory constant (Ki) was 2.6 µM at Coagulation factor X and 0.8 µM at Coagulation factor IX.
For `CCOC(=O)COc1ccc2cc(C(=N)N)sc2c1`, the inhibition constant Ki at Coagulation factor X turned out to be 0.6 µM; on Coagulation factor IX it was 3.8 µM.
For the compound `N=C(N)c1cc2ccc(OCc3ccc(Cl)cc3)cc2s1`, the figures for the Ki at Coagulation factor X and at Coagulation factor IX were 2.9 µM and 0.45 µM, respectively.
On to `N=C(N)c1cc2cc(-c3ccccc3)ccc2s1`, for which the inhibition constant (Ki) on Coagulation factor IX worked out at 8 µM.
With `N=C(N)c1cc2ccc(OCc3ccc(F)c(F)c3)cc2s1`, the Ki came to 5.7 µM at Coagulation factor X and 0.45 µM at Coagulation factor IX.
